From PubChem
Only a sample is shown.
Apaf1 activ – activators of human Apaf-1 apoptosome, primary screen, biochemical, DEVD-Rh110 fluorescence, uHTS | 330,000 compounds, 0.31% hits | Apaf-1 apoptosome caspase-3 activation; active compounds read low | activity change, negative = activation, % at 20 µM | Apoptotic protease-activating factor 1 (Homo sapiens), O14727 | AID 489031, 2010;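 active = activity change at or below -40% at 20 µM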
Target sequence (O14727 whole entry, looked up): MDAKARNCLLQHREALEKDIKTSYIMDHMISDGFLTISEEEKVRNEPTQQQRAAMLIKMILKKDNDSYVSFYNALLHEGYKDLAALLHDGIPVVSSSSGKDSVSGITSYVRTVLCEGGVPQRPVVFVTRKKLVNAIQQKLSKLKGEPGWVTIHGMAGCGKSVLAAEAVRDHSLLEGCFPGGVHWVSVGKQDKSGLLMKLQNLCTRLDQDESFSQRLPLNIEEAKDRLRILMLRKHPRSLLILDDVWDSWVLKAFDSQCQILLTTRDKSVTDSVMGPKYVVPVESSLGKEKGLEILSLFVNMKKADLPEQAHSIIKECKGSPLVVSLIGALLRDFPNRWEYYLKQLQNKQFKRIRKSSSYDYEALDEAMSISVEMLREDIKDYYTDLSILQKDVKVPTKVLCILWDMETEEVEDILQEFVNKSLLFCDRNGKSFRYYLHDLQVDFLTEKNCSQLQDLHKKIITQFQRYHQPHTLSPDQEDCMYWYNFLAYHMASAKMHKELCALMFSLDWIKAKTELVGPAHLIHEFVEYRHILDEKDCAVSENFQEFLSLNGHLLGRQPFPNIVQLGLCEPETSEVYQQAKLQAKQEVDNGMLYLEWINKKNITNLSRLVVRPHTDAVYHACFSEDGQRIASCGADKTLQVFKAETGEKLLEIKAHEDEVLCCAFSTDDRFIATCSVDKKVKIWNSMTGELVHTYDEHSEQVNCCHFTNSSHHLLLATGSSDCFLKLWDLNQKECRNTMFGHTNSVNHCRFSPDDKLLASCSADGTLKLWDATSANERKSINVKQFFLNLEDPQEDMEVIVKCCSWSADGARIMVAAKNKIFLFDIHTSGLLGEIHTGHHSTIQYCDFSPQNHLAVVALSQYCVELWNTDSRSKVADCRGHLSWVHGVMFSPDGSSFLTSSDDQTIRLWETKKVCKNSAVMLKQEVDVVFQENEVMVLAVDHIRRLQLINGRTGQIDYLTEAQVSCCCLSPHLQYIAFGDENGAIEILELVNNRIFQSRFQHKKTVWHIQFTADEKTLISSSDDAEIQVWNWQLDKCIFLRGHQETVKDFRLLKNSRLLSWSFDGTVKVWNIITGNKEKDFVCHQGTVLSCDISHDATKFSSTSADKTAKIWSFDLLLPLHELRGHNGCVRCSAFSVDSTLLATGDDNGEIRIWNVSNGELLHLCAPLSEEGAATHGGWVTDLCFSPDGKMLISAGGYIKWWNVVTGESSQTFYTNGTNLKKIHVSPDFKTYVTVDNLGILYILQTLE
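system = biochemical Apaf-1 apoptosome reconstitution | buffer or medium = 20 mM HEPES pH 7.5 with CHAPS, BSA | also added = dATP and cytochrome c as apoptosome triggers, (Z-DEVD)2-Rh110 substrate | incubation = 30 min compound preincubation and 50 min reaction, both room temperature | measured by = fluorescence, 540 nm emission, 480 nm excitation | read-out basis = Caspase-3 cleavage activity downstream of Apaf-1 activation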
Rh110 interf act – Rh110 fluorescence interference by putative Apaf-1 activators, confirmation, artefact control for Apaf-1 activator project, biochemical, 20 µM; quenched caspase reaction, Ex480/Em540; 980 tested, under 10 active; shares compounds with Apaf1 activ; fluorescence interference (activity change), % at 20 µM, hits read low;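 active = mean activity change at or below -40% when tested at 20 µM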
Apaf-1 act conf – Apaf-1 activators, single-dose retest, confirmation, biochemical, fluorescence, DEVD-Rh110, 20 µM | activity change, negative = activation, % at 20 µM | reconstituted apoptosome caspase-3 activity; active compounds read low | 980 compounds, 5% hits | shares compounds with Apaf1 activ;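 active = mean activity change at or below -40%, meaning activation of 40% or more, at 20 µM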
Fluor interf act – fluorescence interference of Apaf-1 activator hits, dose response, artefact control for Apaf-1 activator project. EC50, µM. shares compounds with Apaf1 activ. AID 588592, 2011. fluorescence interference counterscreen, Apaf-1 activator assay. 55 tested, under 10 active; call rule not given here
Each line names hits and unclear results; the compound was inactive in the other large screens (follow-up assays come after a bar, where shown).

COC(=O)c1cccc(C23CC4(C2)[C@H](CN(CC2CCCCC2)[C@@H]4c2ccccc2)C3c2ccccc2)c1 (some centres not stated)	none
Cc1cccn2c(=O)c3cc(C(=O)NC4CCCCC4)c(=N)n(Cc4ccccc4)c3nc12	none
CCC(C)c1ccccc1NC(=O)COC(=O)c1ccc2[nH]c3c(c2c1)CCCC3 (configuration not stated)	Apaf1 activ -170 | Rh110 interf act inactive | Apaf-1 act conf inactive
CCCN1C(=O)/C(=C/c2cc(C)n(C)c2C)SC1=Nc1ccc(OC)cc1	none
O=C(COc1ccc(-c2ccccc2)cc1)NNC(=O)Nc1ccc(F)cc1F	Apaf1 activ -53.7 | Rh110 interf act inactive | Apaf-1 act conf inactive
Nc1ccc2nc(-c3cccc(-c4nc5ccc(N)cc5[nH]4)n3)[nH]c2c1	none
C=C(C)C(=O)Nc1cccc(C2=NOC3(C2)C[C@@H](C(N)=O)N(C(=O)/C=C/CC)C3)c1 (some centres not stated)	Apaf1 activ -205.3 | Rh110 interf act inactive | Apaf-1 act conf -114.0 | Fluor interf act inactive
CC(C)C[C@@H](C(=O)NC1CCN(Cc2ccccc2)CC1)N1C(=O)N2CCc3c([nH]c4ccccc34)[C@@]2(C)C1=O	none
O=C(C[C@H]1C[C@H](C(=O)N2CCCCC2)[C@@]2(CCc3ccccc3)c3[nH]c4ccc(Cl)cc4c3CCN2C1=O)NCCCn1ccnc1	none
CCOC(=O)c1cc2cc3ccccc3cc2[nH]1	none
CC(C)(C)NC[C@H](O)COc1nsnc1N1CCOCC1	none
COc1ccc2sc(-c3ccccc3OC)c(-c3ccc(OCCN(C)C)cc3)c2c1	none
CCOc1ccccc1OCCC(=O)NNC(=O)Cn1nc(C)cc1C	Apaf1 activ -81.5 | Rh110 interf act inactive | Apaf-1 act conf inactive
CCc1ccc(NC(=S)Nc2cccc3cnccc23)cc1	none
C=C(C)C(=O)Nc1cccc(C2=NOC3(C2)C[C@@H](C(N)=O)N(C(=O)/C=C/C=C/C)C3)c1 (some centres not stated)	Apaf1 activ -326 | Rh110 interf act inactive | Apaf-1 act conf -129 | Fluor interf act inactive
CCc1cccc(C)c1NC(=S)NCc1ccc2c(c1)cc(C)n2C	none
CCn1c(=NC(=O)c2ccco2)sc2cccc(F)c21	Apaf1 activ -432 | Rh110 interf act inactive | Apaf-1 act conf inactive
O=C(Cn1nc(-c2ccccc2Cl)ccc1=O)Nc1ccccc1-c1ccccc1	none
OCCN1CCN(CC/C=C2/c3ccccc3Sc3ccc(Cl)cc32)CC1	none
COc1cc(Br)c(C(=O)c2nccc3cc(OC)c(OC)cc23)cc1OC	none
C#CCOCCOCCOCCNc1nc(N2CCN(C(=O)CCCCCCCCCCNC(=O)[C@H](CCCCN)n3cc(C)nn3)CC2)nc(N2CCN(C(=O)CCCCCCCCCCNC(=O)[C@@H]([C@H](C)CC)n3cc(CCCCCN)nn3)CC2)n1	none
O=C(NC1CCCCC1)C(c1ccncc1)N(C(=O)c1csnn1)c1ccccc1F (configuration not stated)	Apaf1 activ -127.8 | Rh110 interf act inactive | Apaf-1 act conf inactive
O=S(=O)(Nc1cccc(-c2nc3cccnc3s2)c1)c1ccc2c(c1)OCCO2	Apaf1 activ -104 | Rh110 interf act inactive | Apaf-1 act conf inactive
O=C(Nc1ccc2c(c1)OCO2)C1CCCCN1S(=O)(=O)c1ccccc1 (configuration not stated)	Apaf1 activ -95.0 | Rh110 interf act inactive | Apaf-1 act conf inactive
CN(C)CCN(C(=O)c1ccc2c(c1)CCCC2)c1nc2cc3c(cc2s1)OCCO3	none
CCOc1ccccc1N1CCN(C(=O)C2c3ccccc3Oc3ccccc32)CC1	none
C#CCOCCOCCOCCNc1nc(N2CCN(C(=O)CCCCCCCCCCNC(=O)[C@H](CCCCN)n3cc(C[C@@H](C)CC)nn3)CC2)nc(N2CCN(C(=O)CCCCCCCCCCNC(=O)[C@@H]([C@H](C)O)n3cc(C)nn3)CC2)n1	none
CN1CCN(c2ccccc2NC(=O)c2ccc(-c3ccc(Cl)c(Cl)c3)o2)CC1	none
COc1ccc2c(c1)c(=O)oc1cc(O)ccc12	Apaf1 activ -298.5 | Rh110 interf act inactive | Apaf-1 act conf inactive
O=C(Cn1ncn2c(cc3ccccc32)c1=O)NCCc1cccs1	Apaf1 activ -392 | Rh110 interf act inactive | Apaf-1 act conf inactive
CC1=NN(c2ccccc2)C(=O)/C1=C/c1cccc(C)c1	none
OCCC1CN(Cc2ccc3ncccc3c2)CCN1Cc1ccccc1 (configuration not stated)	Apaf1 activ -247 | Rh110 interf act inactive | Apaf-1 act conf inactive
O=C(c1ccco1)N1CCN(C(c2ccccc2)c2nnnn2Cc2cccs2)CC1 (configuration not stated)	Apaf1 activ -107 | Rh110 interf act inactive | Apaf-1 act conf inactive
CCC(CO)Oc1cc(NCc2cccc(C(F)(F)F)c2)c2ncn(C(C)C)c2c1 (configuration not stated)	none
CC(Cc1cccc(C(F)(F)F)c1)NCCOC(=O)c1ccccc1 (configuration not stated)	none
Cn1c(C(=O)N2CCN(c3nc4ccccc4s3)CC2)cc2sccc21	none
CCC(Cc1ccccc1)NC(=O)CCn1cccc1 (configuration not stated)	Apaf1 activ -220 | Rh110 interf act inactive | Apaf-1 act conf inactive
Cc1ccc(NC2=C/C(=N\S(=O)(=O)c3cccs3)c3ccccc3C2=O)c(C)c1	none
CCOc1ccc(NC(=O)CN(C)C(=O)c2ccccc2OCc2cccc(C)c2)cc1OCC	none
Cc1ccccc1-n1c(C)nc2ccccc21	Apaf1 activ -75.2 | Rh110 interf act inactive | Apaf-1 act conf inactive
CN1CCc2nc(SCC(=O)Nc3cccc(F)c3)c(C#N)c(-c3cccs3)c2C1	none
Nc1cc(N2CCCC2)c(Cl)cc1[N+](=O)[O-]	none
COc1cc([N+](=O)[O-])ccc1NC(=O)NNC(=O)c1sccc1C	Apaf1 activ -60 | Rh110 interf act inactive | Apaf-1 act conf inactive
Cc1[nH]n(-c2ccccc2)c(=O)c1C(C[N+](=O)[O-])c1ccc(Cl)cc1 (configuration not stated)	none
O=C(c1ccccc1)c1ccc(OCC(O)CNC2CCCc3ccccc32)cc1 (configuration not stated)	none
CCN1C(=O)CC(c2ccccc2)N(C2CCCC2)c2nc(Nc3ccc(C(=O)NC4CCN(C)CC4)cc3OC)ncc21 (configuration not stated)	none
